Screens: PubChem BioAssay, Johns Hopkins Ion Channel Center
Sampled rows, rich in hits. Any-hit rate of the full collection: about 2.3%.
TRPC4 inh: inhibitors of mouse TRPC4 channel. HEK293 TRPC4beta/mu-opioid, DAMGO-evoked Fluo4 calcium flux; stronger effect = lower value. B-score at 10 µM. 300,000 tested, 0.39% active;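 active means B-score over 3 SD under the library average, no early fluorescence shift, positive overall ratio signal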
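Assay system: TRPC4beta/mu-opioid receptor HEK293 cell line; compound dosing: single concentration per test compound; detection: Fluo4 Ca2+ flux fluorescence; evaluation: per-well B score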
TRPC4 agonist: activators of mouse TRPC4 channel; Q9QUQ5; B-score at 10 µM; AID 2237; HEK293 TRPC4beta/mu-opioid, Fluo4 calcium fluorescence; stronger effect = higher value; 310,000 tested, 0.49% active;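 active means B-score above 5 SD of library B-scores, and initial fluorescence ratio not above library mean plus 5 SD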;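 further: positive B-score marks a calcium rise read as TRPC4 activation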
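Assay system: HEK293 stable line with TRPC4beta plus mu-opioid receptor. Times: dye 45 min RT, read 110 s. Measured by: kinetic Fluo4 calcium fluorescence. Measure: B score of integrated ratio. Controls: assay buffer as low control, maximal DAMGO as high control.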
TRPC6 activator: mouse TRPC6 channel activation. 310,000 tested, 0.13% active. HEK293-TRPC6 membrane potential dye fluorescence; stronger effect = higher value. B-score at 10 µM;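 active means B-score of the integrated fluorescence ratio above library mean plus 3 SD, and starting fluorescence ratio within library mean plus 5 SD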;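 further: higher score means more depolarization so channel activation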
Target sequence (Q61143 whole entry, looked up): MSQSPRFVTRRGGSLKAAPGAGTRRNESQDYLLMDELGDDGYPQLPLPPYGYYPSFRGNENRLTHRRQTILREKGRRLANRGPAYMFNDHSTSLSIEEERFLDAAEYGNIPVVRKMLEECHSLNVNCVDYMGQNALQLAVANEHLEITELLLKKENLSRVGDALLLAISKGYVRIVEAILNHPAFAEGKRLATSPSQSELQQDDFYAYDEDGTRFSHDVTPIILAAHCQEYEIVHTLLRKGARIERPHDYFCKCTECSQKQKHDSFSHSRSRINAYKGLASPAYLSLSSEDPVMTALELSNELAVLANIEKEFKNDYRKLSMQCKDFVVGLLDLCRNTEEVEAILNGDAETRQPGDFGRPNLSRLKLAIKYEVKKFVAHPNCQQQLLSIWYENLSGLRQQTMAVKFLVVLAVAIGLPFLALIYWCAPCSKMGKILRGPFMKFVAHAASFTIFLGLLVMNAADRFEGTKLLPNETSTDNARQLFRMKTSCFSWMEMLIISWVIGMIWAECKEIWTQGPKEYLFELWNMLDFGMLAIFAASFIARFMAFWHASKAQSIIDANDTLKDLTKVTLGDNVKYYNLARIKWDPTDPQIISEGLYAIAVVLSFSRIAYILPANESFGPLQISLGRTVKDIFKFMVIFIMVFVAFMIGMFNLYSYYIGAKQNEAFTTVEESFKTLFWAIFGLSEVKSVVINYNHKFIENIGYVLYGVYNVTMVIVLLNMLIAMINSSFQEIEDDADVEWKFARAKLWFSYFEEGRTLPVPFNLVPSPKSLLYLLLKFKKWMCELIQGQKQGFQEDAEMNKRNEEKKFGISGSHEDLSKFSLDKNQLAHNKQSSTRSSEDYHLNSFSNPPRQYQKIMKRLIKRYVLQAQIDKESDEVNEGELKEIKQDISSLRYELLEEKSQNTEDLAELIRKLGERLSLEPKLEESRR
TRPC4 potent: TRPC4 (mouse) allosteric potentiation. Q9QUQ5. HEK293 TRPC4beta/mu-opioid, DAMGO EC20, Fluo-4 Ca2+ flux; stronger effect = higher value. B-score at 10 µM. 310,000 tested, 0.42% active. AID 2227;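 active means B-score of calcium response area above 5 SD of library B-scores, with initial fluorescence ratio within 5 SD of library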;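 further: B-score of integrated fluorescence ratio over time as area under calcium response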
TRPC6 inh: blocks the mouse TRPC6 cation channel. Q61143. 310,000 tested, 1.1% active. HEK293-TRPC6, membrane potential dye, ACh-evoked depolarization; stronger effect = lower value. AID 2553. B-score at 10 µM;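 active means B-score under library mean minus 3 SD, initial fluorescence not abnormally high, positive integrated signal ratio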;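 further: B-score derived from integrated fluorescence ratio over the kinetic read; more negative B-score means stronger inhibition of depolarization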
Active calls of the source: *.

`Cc1cc(N2CCN(S(=O)(=O)c3ccc(Cl)c(Cl)c3)CC2)c2ccccc2n1` gave TRPC4 inh inactive, TRPC4 agonist inactive, TRPC6 activator inactive, TRPC4 potent inactive and TRPC6 inh inactive.
Screening COC(=O)[C@@]12CCCCN1[C@H](c1ccc(-c3ccc(OC)cc3)cc1)[C@@H]1C(=O)N(C)C(=O)[C@@H]12 returned TRPC4 inh inactive, TRPC4 agonist inactive, TRPC6 activator inactive, TRPC4 potent 13* and TRPC6 inh inactive.
COc1cccc(CNC(=O)CCC2CCCN(C3CCOCC3)C2)c1 (stereo not drawn) was read as TRPC4 inh inactive, TRPC4 agonist inactive, TRPC6 activator inactive, TRPC4 potent inactive and TRPC6 inh inactive.
For CCN(CC)CC#CCC(O)(c1ccccc1)C1CCCCC1 (stereo not drawn) the results were TRPC4 inh inactive, TRPC4 agonist inactive, TRPC6 activator inactive, TRPC4 potent inactive and TRPC6 inh inactive.
For CS(=O)(=O)Nc1nc2n(n1)C(c1ccccc1)CC(c1ccccc1)N2 (stereo not drawn) the results were TRPC4 inh -6*, TRPC4 agonist inactive, TRPC6 activator inactive, TRPC4 potent inactive and TRPC6 inh inactive.
Screening CC(C)N1CCN(Cc2cccn2-c2ccccn2)CC1CCO (stereo not drawn) returned TRPC4 inh inactive, TRPC4 agonist inactive, TRPC6 activator inactive, TRPC4 potent inactive and TRPC6 inh inactive.
For Cc1ccc(/C=C/S(=O)(=O)NCC(=O)OCC(=O)NCc2ccccc2)cc1 the results were TRPC4 inh inactive, TRPC4 agonist inactive, TRPC6 activator inactive, TRPC4 potent inactive and TRPC6 inh inactive.
`COc1ccc(-c2nn(-c3ccccc3)cc2C(=O)N2c3ccc(C)cc3C3CN(C)CCC32)cc1` (stereo not drawn) gave TRPC4 inh inactive, TRPC4 agonist inactive, TRPC6 activator inactive, TRPC4 potent 15* and TRPC6 inh inactive.
For Fc1ccc(-c2nn(-c3ccccc3)cc2CNCc2ccccc2)cc1 the results were TRPC4 inh inactive, TRPC4 agonist 96*, TRPC6 activator inactive, TRPC4 potent inactive and TRPC6 inh inactive.
`CCN(CC)CCn1c(=N)n(CC(O)COc2ccccc2)c2ccccc21` (stereo not drawn) gave TRPC4 inh -6*, TRPC4 agonist inactive, TRPC6 activator inactive, TRPC4 potent inactive and TRPC6 inh inactive.
For CC12CCC(=O)N1C(C(=O)OCC(=O)Nc1sccc1C#N)CS2 (stereo not drawn) the results were TRPC4 inh inactive, TRPC4 agonist inactive, TRPC6 activator inactive, TRPC4 potent inactive and TRPC6 inh inactive.
Cc1onc(-c2ccccc2)c1C(=O)NNC(=S)NC(=O)c1ccc2c(c1)OCO2 was read as TRPC4 inh inactive, TRPC4 agonist 79*, TRPC6 activator inactive, TRPC4 potent inactive and TRPC6 inh inactive.
`Cc1ccccc1C1=NC(C(F)(F)F)(C(F)(F)F)c2c(n(C)c(=O)n(C)c2=O)N1` gave TRPC4 inh inactive, TRPC4 agonist inactive, TRPC6 activator inactive, TRPC4 potent inactive and TRPC6 inh inactive.
For CC(C)(C)c1cc(CCC(=O)NCC2CCCO2)cc(C(C)(C)C)c1O (stereo not drawn) the results were TRPC4 inh inactive, TRPC4 agonist inactive, TRPC6 activator inactive, TRPC4 potent inactive and TRPC6 inh inactive.
`O=S(=O)(Nc1cccc(CCc2ccccn2)c1)c1cc(Cl)ccc1Cl` gave TRPC4 inh inactive, TRPC4 agonist inactive, TRPC6 activator inactive, TRPC4 potent 13* and TRPC6 inh inactive.
For CCOCCCn1cnc2c(c1=O)c1nc3ccccc3nc1n2-c1ccc(C)cc1 the results were TRPC4 inh -8*, TRPC4 agonist inactive, TRPC6 activator inactive, TRPC4 potent inactive and TRPC6 inh inactive.
For Cc1c(CCC(=O)NCCCn2ccnc2)c(=O)oc2c(C)c3oc4c(c3cc12)CCCC4 the results were TRPC4 inh inactive, TRPC4 agonist inactive, TRPC6 activator inactive, TRPC4 potent inactive and TRPC6 inh inactive.
`C=CCN(CC(O)c1cccc([N+](=O)[O-])c1)C(C)CCc1ccccc1` (stereo not drawn) gave TRPC4 inh -5*, TRPC4 agonist inactive, TRPC6 activator inactive, TRPC4 potent inactive and TRPC6 inh inactive.
For O=C(COc1ccc(Cl)cc1)Nc1ccc(C(=O)O)cc1NC(=O)COc1ccc(Cl)cc1 the results were TRPC4 inh -6*, TRPC4 agonist inactive, TRPC6 activator inactive, TRPC4 potent inactive and TRPC6 inh inactive.
